Calls of active or inactive are those of the source.
System: Mus musculus
Test: Anticonvulsant activity in ip dosed mouse assessed as inhibition of PTZ-induced clonic seizure after 0.5 hrs
Assay type: functional
Details: read-out: MED
Summary of the method: (§1)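 Male Kunming mice were dosed ip with the compound suspended in 0.5% methylcellulose at 30, 100 and 300 mg/kg, one to four mice per dose. Pentylenetetrazole in 0.9% saline was given subcutaneously at 0.5 h and 4.0 h. Protection meant no threshold seizure, i.e. no single clonic spasm episode lasting at least 5 s. The minimal dose active in half or more of the mice was recorded.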

| SMILES | minimal effective dose [mg/kg] |
| --- | --- |
| CC1(C)CC12NC(=O)N(NC(=O)c1ccc(C(F)(F)F)cc1)C2=O (stereo not given) | 300 |
| CCC1(C)CC(=O)NC1=O (stereo not given) [ETHOSUXIMIDE] | 100 |
| CN(C)c1ccc(C(=O)NN2C(=O)NC3(CC3(C)C)C2=O)cc1 (stereo not given) | 100 |
| CC(C)(C)c1ccc(C(=O)NN2C(=O)NC3(CC3(C)C)C2=O)cc1 (stereo not given) | 100 |
| CC1(C)CC12NC(=O)N(N1C(=O)c3ccccc3C1=O)C2=O (stereo not given) | 300 |
| CC1(C)CC12NC(=O)N(NC(=O)c1ccc([N+](=O)[O-])cc1)C2=O (stereo not given) | 300 |
| CC1(C)CC12NC(=O)N(NC(=O)c1ccc(Cl)cc1)C2=O (stereo not given) | 300 |
| CC1(C)CC12NC(=O)N(NC(=O)c1ccccc1Cl)C2=O (stereo not given) | 300 |
| CC1(C)CC12NC(=O)N(NC(=O)c1ccc(F)cc1)C2=O (stereo not given) | 300 |
| CC1(C)CC12NC(=O)N(NC(=O)c1ccccc1)C2=O (stereo not given) | 300 |

System: Mus musculus
Test: Anticonvulsant activity in ip dosed mouse assessed as inhibition of maximum electric shock-induced hind limb tonic extension after 4 hrs
Assay type: functional
Details: Hindlimb
Summary of the method: (§2)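 Male Kunming mice received the compound ip as a suspension in 0.5% methylcellulose at 30, 100 and 300 mg/kg, one to four mice per dose. At 0.5 h and 4.0 h, a 60-Hz, 50-mA current was given through corneal electrodes for 0.25 s. Absence of hindlimb tonic extension counted as protection. The minimal dose protecting half or more of the mice was recorded.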

| SMILES | Activity |
| --- | --- |
| CCC1(C)CC(=O)NC1=O (stereo not given) [ETHOSUXIMIDE] | inactive |
| CC1(C)CC12NC(=O)N(NC(=O)c1ccccc1Cl)C2=O (stereo not given) | inactive |
| CC1(C)CC12NC(=O)N(NC(=O)c1ccccc1)C2=O (stereo not given) | inactive |

Same assay, conditions: Hindlimb, read-out: MED

| SMILES | minimal effective dose [mg/kg] |
| --- | --- |
| CC1(C)CC12NC(=O)N(NC(=O)c1ccc(C(F)(F)F)cc1)C2=O (stereo not given) | 30 |
| CN(C)c1ccc(C(=O)NN2C(=O)NC3(CC3(C)C)C2=O)cc1 (stereo not given) | 300 |
| CC(C)(C)c1ccc(C(=O)NN2C(=O)NC3(CC3(C)C)C2=O)cc1 (stereo not given) | 100 |
| CC1(C)CC12NC(=O)N(N1C(=O)c3ccccc3C1=O)C2=O (stereo not given) | 100 |
| CC1(C)CC12NC(=O)N(NC(=O)c1ccc([N+](=O)[O-])cc1)C2=O (stereo not given) | 300 |
| CC1(C)CC12NC(=O)N(NC(=O)c1ccc(Cl)cc1)C2=O (stereo not given) | 300 |
| CC1(C)CC12NC(=O)N(NC(=O)c1ccc(F)cc1)C2=O (stereo not given) | 300 |

System: Mus musculus
Test: Anticonvulsant activity in ip dosed mouse assessed as inhibition of PTZ-induced clonic seizure
Assay type: functional
Details: not given
Summary of the method: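 Male Kunming mice (20 ± 2.0 g) were used. Test drug was given ip to groups of 10 mice over a range of doses until at least three points fell between 10% and 90% seizure protection or minimal neurotoxicity. […] Neurotoxicity was scored on the rotorod 30 min after dosing. PI = TD50/ED50.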

| SMILES | ED50 [mg/kg] |
| --- | --- |
| CC1(C)CC12NC(=O)N(NC(=O)c1ccc(C(F)(F)F)cc1)C2=O (stereo not given) | 62.1 |
| NC(=O)N1c2ccccc2C=Cc2ccccc21 [CARBAMAZEPINE] | > 100 |
| CC(C)(C)c1ccc(C(=O)NN2C(=O)NC3(CC3(C)C)C2=O)cc1 (stereo not given) | 208 |
| CC1(C)CC12NC(=O)N(N1C(=O)c3ccccc3C1=O)C2=O (stereo not given) | 137 |
| CCCC(CCC)C(=O)[O-].[Na+] [VALPROATE SODIUM] | 149 |
| CCC1(c2ccccc2)C(=O)NC(=O)NC1=O [PHENOBARBITAL] | 13.2 |

System: not listed separately
Test: Toxicity against ip dosed mouse
Assay type: organism-based
Details: in vivo

| SMILES | TD50 [mg/kg] |
| --- | --- |
| CC1(C)CC12NC(=O)N(NC(=O)c1ccc(C(F)(F)F)cc1)C2=O (stereo not given) | 422 |
| CC(C)(C)c1ccc(C(=O)NN2C(=O)NC3(CC3(C)C)C2=O)cc1 (stereo not given) | 382 |
| CC1(C)CC12NC(=O)N(N1C(=O)c3ccccc3C1=O)C2=O (stereo not given) | 387 |

System: Mus musculus
Test: Anticonvulsant activity in ip dosed mouse assessed as inhibition of maximum electric shock-induced hind limb tonic extension after 0.5 hrs
Assay type: functional
Details: Hindlimb
Summary of the method: as §2

| SMILES | Activity |
| --- | --- |
| CCC1(C)CC(=O)NC1=O (stereo not given) [ETHOSUXIMIDE] | inactive |

Same assay, conditions: Hindlimb, read-out: MED

| SMILES | minimal effective dose [mg/kg] |
| --- | --- |
| CC1(C)CC12NC(=O)N(NC(=O)c1ccc(C(F)(F)F)cc1)C2=O (stereo not given) | 30 |
| CN(C)c1ccc(C(=O)NN2C(=O)NC3(CC3(C)C)C2=O)cc1 (stereo not given) | 300 |
| CC(C)(C)c1ccc(C(=O)NN2C(=O)NC3(CC3(C)C)C2=O)cc1 (stereo not given) | 30 |
| CC1(C)CC12NC(=O)N(N1C(=O)c3ccccc3C1=O)C2=O (stereo not given) | 30 |
| CC1(C)CC12NC(=O)N(NC(=O)c1ccc([N+](=O)[O-])cc1)C2=O (stereo not given) | 300 |
| CC1(C)CC12NC(=O)N(NC(=O)c1ccc(Cl)cc1)C2=O (stereo not given) | 100 |
| CC1(C)CC12NC(=O)N(NC(=O)c1ccccc1Cl)C2=O (stereo not given) | 300 |
| CC1(C)CC12NC(=O)N(NC(=O)c1ccc(F)cc1)C2=O (stereo not given) | 100 |
| CC1(C)CC12NC(=O)N(NC(=O)c1ccccc1)C2=O (stereo not given) | 300 |

System: Mus musculus
Test: Neurotoxicity against ip dosed mouse by rotarod test after 4 hrs
Assay type: toxicity, organism-based
Details: in vivo
Summary of the method: (§3)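 Mice were trained on a 1-in. knurled rod turning at 6 rpm, then given 30, 100 or 300 mg/kg ip as a suspension in 0.5% methylcellulose. They were tested at 0.5 h and 4.0 h. Neurotoxicity meant failure to keep balance on the rod for at least 1 min in each of four trials. The minimal dose affecting half or more of the mice was recorded.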

| SMILES | Activity | MED [mg/kg] |
| --- | --- | --- |
| CC1(C)CC12NC(=O)N(NC(=O)c1ccc(C(F)(F)F)cc1)C2=O (stereo not given) | Not Active | – |
| CCC1(C)CC(=O)NC1=O (stereo not given) [ETHOSUXIMIDE] | Not Active | – |
| CN(C)c1ccc(C(=O)NN2C(=O)NC3(CC3(C)C)C2=O)cc1 (stereo not given) | Not Active | – |
| CC(C)(C)c1ccc(C(=O)NN2C(=O)NC3(CC3(C)C)C2=O)cc1 (stereo not given) | Not Active | – |
| CC1(C)CC12NC(=O)N(N1C(=O)c3ccccc3C1=O)C2=O (stereo not given) | Not Active | – |
| CC1(C)CC12NC(=O)N(NC(=O)c1ccc([N+](=O)[O-])cc1)C2=O (stereo not given) | Not Active | – |
| CC1(C)CC12NC(=O)N(NC(=O)c1ccc(Cl)cc1)C2=O (stereo not given) | Not Active | – |
| CC1(C)CC12NC(=O)N(NC(=O)c1ccccc1Cl)C2=O (stereo not given) | – | 300 |
| CC1(C)CC12NC(=O)N(NC(=O)c1ccc(F)cc1)C2=O (stereo not given) | – | 300 |
| CC1(C)CC12NC(=O)N(NC(=O)c1ccccc1)C2=O (stereo not given) | Not Active | – |

System: Mus musculus
Test: Neurotoxicity against ip dosed mouse by rotarod test after 0.5 hrs
Assay type: toxicity, organism-based
Details: in vivo
Summary of the method: as §3

| SMILES | Activity | MED [mg/kg] |
| --- | --- | --- |
| CC1(C)CC12NC(=O)N(NC(=O)c1ccc(C(F)(F)F)cc1)C2=O (stereo not given) | Not Active | – |
| CCC1(C)CC(=O)NC1=O (stereo not given) [ETHOSUXIMIDE] | Not Active | – |
| CN(C)c1ccc(C(=O)NN2C(=O)NC3(CC3(C)C)C2=O)cc1 (stereo not given) | Not Active | – |
| CC(C)(C)c1ccc(C(=O)NN2C(=O)NC3(CC3(C)C)C2=O)cc1 (stereo not given) | Not Active | – |
| CC1(C)CC12NC(=O)N(N1C(=O)c3ccccc3C1=O)C2=O (stereo not given) | Not Active | – |
| CC1(C)CC12NC(=O)N(NC(=O)c1ccc([N+](=O)[O-])cc1)C2=O (stereo not given) | Not Active | – |
| CC1(C)CC12NC(=O)N(NC(=O)c1ccc(Cl)cc1)C2=O (stereo not given) | Not Active | – |
| CC1(C)CC12NC(=O)N(NC(=O)c1ccccc1Cl)C2=O (stereo not given) | Not Active | – |
| CC1(C)CC12NC(=O)N(NC(=O)c1ccc(F)cc1)C2=O (stereo not given) | Not Active | – |
| CC1(C)CC12NC(=O)N(NC(=O)c1ccccc1)C2=O (stereo not given) | – | 300 |

System: Mus musculus
Test: Protective index, ratio of TD50 for mouse to ED50 for inhibition of subcutaneous pentylenetetrazole-induced seizure in mouse
Assay type: functional
Details: not given

| SMILES | Ratio |
| --- | --- |
| CC1(C)CC12NC(=O)N(NC(=O)c1ccc(C(F)(F)F)cc1)C2=O (stereo not given) | 6.7 |
| CC(C)(C)c1ccc(C(=O)NN2C(=O)NC3(CC3(C)C)C2=O)cc1 (stereo not given) | 1.8 |
| CC1(C)CC12NC(=O)N(N1C(=O)c3ccccc3C1=O)C2=O (stereo not given) | 2.8 |

Species: Mus musculus
Test: Protective index, ratio of TD50 for mouse to ED50 for inhibition of maximal electroshock-induced seizure in mouse
Assay type: functional
Details: not given

| SMILES | Ratio |
| --- | --- |
| CC1(C)CC12NC(=O)N(NC(=O)c1ccc(C(F)(F)F)cc1)C2=O (stereo not given) | 45.8 |
| CC(C)(C)c1ccc(C(=O)NN2C(=O)NC3(CC3(C)C)C2=O)cc1 (stereo not given) | 15.5 |
| CC1(C)CC12NC(=O)N(N1C(=O)c3ccccc3C1=O)C2=O (stereo not given) | 17.8 |

System: Mus musculus
Test: Anticonvulsant activity in ip dosed mouse assessed as inhibition of PTZ-induced clonic seizure after 4 hrs
Assay type: functional
Details: not given
Summary of the method: as §1

| SMILES | Activity |
| --- | --- |
| CN(C)c1ccc(C(=O)NN2C(=O)NC3(CC3(C)C)C2=O)cc1 (stereo not given) | inactive |
| CC(C)(C)c1ccc(C(=O)NN2C(=O)NC3(CC3(C)C)C2=O)cc1 (stereo not given) | inactive |
| CC1(C)CC12NC(=O)N(NC(=O)c1ccc([N+](=O)[O-])cc1)C2=O (stereo not given) | inactive |
| CC1(C)CC12NC(=O)N(NC(=O)c1ccc(Cl)cc1)C2=O (stereo not given) | inactive |
| CC1(C)CC12NC(=O)N(NC(=O)c1ccccc1Cl)C2=O (stereo not given) | inactive |
| CC1(C)CC12NC(=O)N(NC(=O)c1ccc(F)cc1)C2=O (stereo not given) | inactive |
| CC1(C)CC12NC(=O)N(NC(=O)c1ccccc1)C2=O (stereo not given) | inactive |

Same assay, conditions: read-out: MED

| SMILES | minimal effective dose [mg/kg] |
| --- | --- |
| CC1(C)CC12NC(=O)N(NC(=O)c1ccc(C(F)(F)F)cc1)C2=O (stereo not given) | 300 |
| CCC1(C)CC(=O)NC1=O (stereo not given) [ETHOSUXIMIDE] | 300 |
| CC1(C)CC12NC(=O)N(N1C(=O)c3ccccc3C1=O)C2=O (stereo not given) | 300 |

System: Mus musculus
Test: Anticonvulsant activity in ip dosed mouse assessed as inhibition of maximum electric shock-induced hind limb tonic extension
Assay type: functional
Details: Hindlimb

| SMILES | ED50 [mg/kg] |
| --- | --- |
| CC1(C)CC12NC(=O)N(NC(=O)c1ccc(C(F)(F)F)cc1)C2=O (stereo not given) | 9.2 |
| NC(=O)N1c2ccccc2C=Cc2ccccc21 [CARBAMAZEPINE] | 8.8 |
| CC(C)(C)c1ccc(C(=O)NN2C(=O)NC3(CC3(C)C)C2=O)cc1 (stereo not given) | 25.3 |
| CC1(C)CC12NC(=O)N(N1C(=O)c3ccccc3C1=O)C2=O (stereo not given) | 13.7 |
| CCC1(c2ccccc2)C(=O)NC(=O)NC1=O [PHENOBARBITAL] | 21.8 |
